Here are results for twelve compounds from ChEMBL document CHEMBL3608241, “Molecular docking design and one-pot expeditious synthesis of novel 2,5-diarylpyrazolo[1,5-a]pyrimidin-7-amines as anti-inflammatory agents” (2015).

Molecules are shown by their SMILES.

Holding throughout (type): functional
Test [1] deals with Rattus norvegicus. The test is described as follows: Antiinflammatory activity in Wistar albino rat assessed as inhibition of carrageenan-induced paw edema at 50 mg/kg, po administered 30 mins prior to carrageenan challenge measured after 1 hr by plethysmometric analysis relative to control. A digest of the protocol: (§1)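 Male Wistar albino rats, 200-250 g, housed under standard light and temperature, fasted from 12 h before and through the experiment; groups of five. Oral dosing 30 min before 0.1 ml of 1% carrageenan in 0.9% saline was injected into the left hind paw plantar region. Controls received Tween 80 only. Paw volume was read by plethysmometer at 0 h and at 1-4 h. Inhibition (%) = (Vc − Vt)/Vc × 100; mean ± SEM.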

Test [2] deals with Rattus norvegicus. In words: Antiinflammatory activity in Wistar albino rat assessed as inhibition of carrageenan-induced paw edema at 50 mg/kg, po administered 30 mins prior to carrageenan challenge measured after 3 hrs by plethysmometric analysis relative to control. In a few lines: as §1
The test system of test [3] is Rattus norvegicus. The test is described as follows: Antiinflammatory activity in Wistar albino rat assessed as inhibition of carrageenan-induced paw edema at 50 mg/kg, po administered 30 mins prior to carrageenan challenge measured after 2 hrs by plethysmometric analysis relative to control. A digest of the protocol: as §1
In test [4] the test system is Rattus norvegicus. In words: Antiinflammatory activity in Wistar albino rat assessed as inhibition of carrageenan-induced paw edema at 50 mg/kg, po administered 30 mins prior to carrageenan challenge measured after 4 hrs by plethysmometric analysis relative to control. In a few lines: as §1
Test [5] deals with Rattus norvegicus. The test is described as follows: Antiinflammatory activity in Wistar albino rat assessed as inhibition of carrageenan-induced paw edema at 10 mg/kg, po administered 30 mins prior to carrageenan challenge measured after 2 hrs by plethysmometric analysis relative to control. In a few lines: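 Male Wistar albino rats, 200-250 g, fasted 12 hr before and during the test; groups of five. Oral dosing 30 min before sub-plantar injection of 0.1 ml carrageenan (1% in 0.9% saline) into left hind paw; controls got tween 80. Paw volume read by plethysmometer at 0 hr and 1-4 hr; % inhibition = (Vc−Vt)/Vc×100 against control; mean ± SEM.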

For test [6], the system named is Rattus norvegicus. The test is described as follows: Antiinflammatory activity in Wistar albino rat assessed as inhibition of carrageenan-induced paw edema at 10 mg/kg, po administered 30 mins prior to carrageenan challenge measured after 1 hr by plethysmometric analysis relative to control. In a few lines: as §1
In test [7] the test system is Rattus norvegicus. In words: Antiinflammatory activity in Wistar albino rat assessed as inhibition of carrageenan-induced paw edema at 10 mg/kg, po administered 30 mins prior to carrageenan challenge measured after 4 hrs by plethysmometric analysis relative to control. In a few lines:
as §1

Test [8] relates to Rattus norvegicus. In words: Antiinflammatory activity in Wistar albino rat assessed as inhibition of carrageenan-induced paw edema at 10 mg/kg, po administered 30 mins prior to carrageenan challenge measured after 3 hrs by plethysmometric analysis relative to control. A digest of the protocol: as §1

As for `Cc1ccc(-c2cc3nc(-c4ccccc4)cc(N)n3n2)cc1`, the inhibition in vivo at 50 mg/kg in the test with Rattus norvegicus [1] was 26.9%; with Rattus norvegicus [2] it was 34.1%; in the test on Rattus norvegicus [3], 17.5%; with Rattus norvegicus [4], 34.5%.
On the same counts, the results for `Cc1ccc(-c2cc3nc(-c4ccc(Br)cc4)cc(N)n3n2)cc1` are 71.2%, 56.1%, 56.2% and 66.7%.
For `Nc1cc(-c2ccc(Br)cc2)nc2cc(-c3ccccc3)nn12` the same measures were 65.4%, 56.1%, 63.8% and 66.7%.
Take `Cc1ccc(-c2cc(N)n3nc(-c4ccccc4)cc3n2)cc1`: the inhibition in vivo at 50 mg/kg in the test with Rattus norvegicus [1] was determined as 28.8%; in the test with Rattus norvegicus [2], 31.7%; with Rattus norvegicus [3], 37.5%; in the test with Rattus norvegicus [4] it was 54.8%.
With `Nc1cc(-c2ccc(Cl)cc2)nc2cc(-c3ccccc3)nn12`, the inhibition in vivo at 50 mg/kg in the test on Rattus norvegicus [1] was 21.1%; with Rattus norvegicus [2] it was 28%; in the test with Rattus norvegicus [3], 13.8%; in the test on Rattus norvegicus [4] it was 51.2%.
Turning to `Cc1ccc(-c2cc3nc(-c4ccc(F)cc4)cc(N)n3n2)cc1`, the inhibition in vivo at 50 mg/kg with Rattus norvegicus [1] was determined as 28.8%; with Rattus norvegicus [2] it was 26.8%; in the test with Rattus norvegicus [3], 65%; in the test with Rattus norvegicus [4], 64.3%.
For `Cc1ccc(-c2cc(N)n3nc(-c4ccc(Cl)cc4)cc3n2)cc1`, the inhibition in vivo at 50 mg/kg in the test on Rattus norvegicus [1] worked out at 57.7%; in the test with Rattus norvegicus [2] it was 69.5%; in the test with Rattus norvegicus [3], 75%; in the test with Rattus norvegicus [4], 81%.
For the compound `Cc1ccc(-c2cc3nc(-c4ccc(Cl)cc4)cc(N)n3n2)cc1`, the inhibition in vivo at 50 mg/kg in the test on Rattus norvegicus [1] is 59.6%; in the test on Rattus norvegicus [2], 64.6%; in the test with Rattus norvegicus [3], 67.5%; with Rattus norvegicus [4], 67.8%.
As to `Nc1cc(-c2ccc(Br)cc2)nc2cc(-c3ccc(Cl)cc3)nn12`, the inhibition in vivo at 50 mg/kg in the test with Rattus norvegicus [1] worked out at 59.6%; in the test on Rattus norvegicus [2], 70.7%; in the test on Rattus norvegicus [3], 60%; in the test on Rattus norvegicus [4], 76.2%.
On the same counts, the results for `Nc1cc(-c2ccc(Cl)cc2)nc2cc(-c3ccc(Br)cc3)nn12` are 13.5%, 56.1%, 72.5% and 65.5%.
Regarding `Cc1ccc(-c2cc(N)n3nc(-c4ccc(Br)cc4)cc3n2)cc1`, the inhibition in vivo at 50 mg/kg in the test on Rattus norvegicus [1] was determined as 67.3%; in the test on Rattus norvegicus [2], 73.2%; in the test with Rattus norvegicus [3], 76.2%; in the test with Rattus norvegicus [4] it was 64.3%.
Consider `COc1ccc2c(c1)c(CC(=O)O)c(C)n2C(=O)c1ccc(Cl)cc1` [INDOMETHACIN], for which the inhibition in vivo at 10 mg/kg with Rattus norvegicus [5] was found to be 80%; in the test with Rattus norvegicus [6], 73.1%; in the test with Rattus norvegicus [7], 84.5%; in the test on Rattus norvegicus [8] it was 82.9%.
